Experiment: Toxicity liver stage against HepG2, at 10uM
Type: cell-based
Design: test concentration 10 uM, cell line HepG2-A16-CD81EGFP
Conditions: human, HepG2-A16-CD81EGFP cells; read-out: INHIBITION
Summary of the method: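 Uninfected HepG2-A16-CD81EGFP cells, 3 × 10^3 per well, 1536-well, plated on prespotted compound at 10 μM final, parasite-free screening media added to match infected plates; puromycin 10 μM positive, DMSO 0.5% negative; run in parallel with 48 h PbLuc assay at 37 °C, 5% CO2; viability by CellTiter-Glo luminescence, normalized to controls.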

Row | SMILES | cytotoxicity at 10 µM [%]
1 | CC(C)(C)n1cc(C(=O)NCCN2CCOCC2)c2cccnc21 | 2.14
2 | CC(C)NC(=O)N1CCCC2(CCCCN2)C1 (stereo not given) | 11.4
3 | CCCS(=O)(=O)N1CC[C@H]2O[C@@H](c3nc(C)no3)CC[C@H]21 | -2.48
4 | O=C(c1cscn1)N1CCn2cnc(COCC3CC3)c2C1 | -4.6
5 | CNC(=O)[C@@]12CCCN(c3ncccn3)[C@@H]1CN(c1ncc(C)cn1)C2 | 3.97
6 | COc1ccc2nnc(CCCC(=O)NCc3cccn3C)n2n1 | 3.85
7 | COc1ccc(C(=O)N2CCCC2c2ccco2)cc1OC (stereo not given) | 1.03
8 | O=C(O)c1cc2c(nc1O)CC(c1cccs1)CC2=O (stereo not given) | 8.32
9 | O=C(O)c1nnn(-c2ccc(F)c(F)c2)c1-c1ccncc1 | 3.72
10 | CCc1ccccc1-n1nnc(C(=O)O)c1-c1ccccn1 | -6.42
11 | CC(=O)Nc1ncc(S(=O)(=O)Nc2ccc(F)cc2)s1 | 0.976
12 | COCc1ccc(C(=O)N2CC[C@H](O)[C@@H](n3ccnc3)CC2)cc1 | -12.1
13 | NC(=O)C1(CCCc2ccccn2)CCCN(c2ncccn2)C1 (stereo not given) | -5.69
14 | Cn1cc(-c2nc(C(=O)N3CCCC3c3cnn(C)c3)cs2)cn1 (stereo not given) | 1.85
15 | CN(C)CC1CN(CC(=O)N2CCc3ccccc32)CCO1 (stereo not given) | -1.61
16 | CCC(O)CN1CCN(C(=O)C2(c3ccc(C)c(OC)c3)CC2)CC1 (stereo not given) | 3.83
17 | O=C(NCCNS(=O)(=O)c1cc(F)cc(F)c1)c1ccoc1 | -1.33
18 | COc1ccc(CC(=O)N(C)c2cccnc2N(C)C)c(Cl)c1 | 5.71
19 | Cc1ccc(C(=O)Nc2ccc(N3CCCC3)cn2)cc1F | 47.4
20 | Cc1ccc(C(C)NC(=O)Nc2ccccc2CN2CCOCC2)o1 (stereo not given) | 3.25
21 | CCOC(=O)NC(CNC(=O)CCc1ccccn1)CC(C)C (stereo not given) | -4.61
22 | CNS(=O)(=O)c1cc(C(=O)NC2CCOc3ccccc32)cc(C)c1C (stereo not given) | 6.82
23 | COC(=O)CCCn1ccnc1-c1ccccc1 | -4.65

Row | SMILES | cytotoxicity at 10 µM [%]
24 | CCc1cc(N2CCN(C(C)=O)CC2)n2nc(C)c(C)c2n1 | 3.96
25 | c1ccc(CN2CCC(CCNc3ncnc4c3CCNCC4)C2)cc1 (stereo not given) | -0.16
26 | O=C(O)[C@@H]1CN(C(=O)CN2CCCCCC2)C[C@H]1c1ccccc1 | 4.97
27 | NC(=O)c1c[nH]nc1NC(=O)c1ccc(Cl)cc1 | 3.19
28 | CCC(O)CN1CCN(C(=O)Cc2ccc(OC)cc2OC)CC1 (stereo not given) | -23.8
29 | CCc1nccn1C1CCCN(C(=O)CCCc2ccccn2)C1 (stereo not given) | -18.7
30 | CSCCC(=O)N1CCCC(n2ccnc2)C1 (stereo not given) | -6.28
31 | CCN(Cc1ccc2c(c1)OCCO2)C(=O)NCc1csc(C)n1 | -5.16
32 | Cc1noc(C2CCCN(C(=O)c3ccc(Cl)cc3F)C2)n1 (stereo not given) | -25.3
33 | CC(=O)N1CCCC1C(=O)NCCOc1cc(C)cc(C)c1 (stereo not given) | -10.5
34 | Cc1ccc(CNCC(C)Oc2ccccn2)cc1 (stereo not given) | 5.4
35 | Cc1ccc(N2CCC3(CCN(C(=O)c4ccnnc4)CC3)CC2)nn1 | 3.94
36 | Cn1cc(CN2CCCC3(COCCN(Cc4c[nH]nn4)C3)C2)cn1 (stereo not given) | -0.501
37 | COc1cc(N2C[C@@H]3COC[C@]3(COc3ccccn3)C2)ncn1 | 1.35
38 | Cc1cccc(NC(=O)N2CCCn3cnc(CN(C)C(C)C)c3C2)c1 | 8.18
39 | Cc1cc(CN2CC[C@H]3[C@H]2CCN3C)oc1C | -0.655
40 | O=c1[nH]c2ncccc2n1C1CCNCC1 | 11.5
41 | O=C1COC2(CCN(c3ncccn3)CC2)CN1Cc1ccccn1 | 2.4
42 | Cn1nnc2c1CCN(C(=O)C1CC1)C2COCCN1CCCC1 (stereo not given) | 8.33
43 | Cn1cccc1C(=O)N1CCn2nnc(COc3cccnc3)c2C1 | -69.7
44 | Cc1cnc(C(=O)N2C[C@H]3CN(Cc4cccnc4)C[C@H]3C2)cn1 | 2.4
45 | O=C(c1cnccn1)N1C[C@H]2CC[C@@H](C1)N(S(=O)(=O)c1cccnc1)C2 | -2.03

Source: ChEMBL document CHEMBL4513216, “Probing the Open Global Health Chemical Diversity Library for Multistage-Active Starting Points for Next-Generation Antimalarials” (ACS Infect Dis, 2020)
